# Results taken from ChEMBL document CHEMBL1124918, “Synthesis and evaluation of alpha-[[(2-haloethyl)amino]methyl]-2- nitro-1H-imidazole-1-ethanols as prodrugs of alpha-[(1-aziridinyl)methyl]-2- nitro-1H-imidazole-1-ethanol (RSU-1069) and its analogues which are radiosensitizers and bioreductively activated cytotoxins” (J Med Chem, 1990).
# Legend:
# [1] = tested on: V79; assay: Concentration which reduced survival to 1% following incubation 3 hours with V79 mammalian cells under aerobic (Cair) conditions; assay type: functional, cell-based; details: Cricetulus griseus
# Summary of the method: (§1)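 Chinese hamster V79-379A cells, 1.5 × 10⁶ per glass bottle, grown to confluency over 48 h. Exposed for 3 h at 37 °C to a range of agent concentrations in growth medium (pH 7.4), under aerobic or hypoxic conditions. Cells then trypsinized, diluted and plated for colony formation. The ratio is aerobic over hypoxic concentration.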
# [2] = tested on: V79; assay: Concentration which reduced survival to 1% following incubation 3 hours with V79 mammalian cells under hypoxic (Cnitrogen) conditions; assay type: functional, cell-based; details: Cricetulus griseus; summary of the method: as §1
# [3] = Ratio of concentration which reduced V79 cell survival to 1% under aerobic conditions to that of hypoxic conditions; assay type: functional; summary of the method: as §1
# [4] = tested on: Mus musculus; assay: Maximum tolerated dose was determined for compound administered intraperitoneally in C3H/He mice; assay type: functional
# Summary of the method: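 Female C3H/He mice, 8–12 weeks old, bearing KHT sarcoma. Given ip within 10 min, 0.5 mL/25 g (1 mL/25 g if solubility-limited). Escalating single doses to groups of 2–3 mice; MTD is the highest dose without severe or persistent clinical signs or death within 24 h.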
# [5] = Half-life at pH of 5.5-6.0 at 23 degree Centigrade; assay type: ADME; details: pH 5.5
# Summary of the method: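 Agent (0.2–0.5 mM) incubated in PBS, with or without NaHCO₃ (24–107 mM), pH adjusted right after preparation, at 23 °C. Aliquots taken over time and checked for loss by isocratic HPLC on a CN column, UV at 313 nm. Mobile phase was 10–25% methanol in 10 mM KH₂PO₄, pH 3.0.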
# [6] = Half-life at pH of 5.5-6.0 at 4 degree Centigrade; details: pH 5.5-6.0
# [7] = tested on: Mus musculus; assay: Maximum tolerated dose was determined for compound administered intraperitoneally as a suspension in arachis oil in C3H/He mice; assay type: functional
# [8] = Half-life at pH of 7.0 at 4 degree Centigrade; assay type: ADME; details: pH 7
# Summary of the method: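 Agent (0.2–0.5 mM) incubated in PBS at pH 7.0 and 4 °C, with pH adjusted right after the solution was made. Aliquots taken at set times were analysed by isocratic HPLC on a CN column, with UV detection at 313 nm. Mobile phase was 10–25% methanol in 10 mM KH2PO4, pH 3.0, at 2 mL min⁻¹. Half-life came from loss of parent compound.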
Compound,Concentration [1],Concentration [2],Ratio [3],MTD [4],also measured
O=[N+]([O-])c1nccn1CC(O)CNCCO (centres undefined),70 mM,3.5 mM,20,,
CCNCC(O)Cn1ccnc1[N+](=O)[O-] (centres undefined),,,,3.9 mM/kg,
C[C@@H]1[C@H](C)N1CC(O)Cn1ccnc1[N+](=O)[O-] (some centres undefined),,,,3 mM/kg,
Br.O=[N+]([O-])c1nccn1CC(O)CNCCBr (centres undefined),2.3 mM,0.09 mM,25.5,1 mM/kg,half-life [5]: 30 min
O=[N+]([O-])c1nccn1CC(O)CN1CC1 (centres undefined),0.3 mM,0.003 mM,100,0.4 mM/kg,
Br.CC(C)(Br)C(C)(C)NCC(O)Cn1ccnc1[N+](=O)[O-] (centres undefined),,,,0.7 mM/kg,half-life [6]: < 2 min
Br.CC(C)(CBr)NCC(O)Cn1ccnc1[N+](=O)[O-] (centres undefined),,,,1 mM/kg,half-life [6]: < 5 min
Cl.F.O=[N+]([O-])c1nccn1CC(O)CNCCF (centres undefined),35 mM,2.5 mM,14,,
I.O=[N+]([O-])c1nccn1CC(O)CNCCI (centres undefined),2.4 mM,0.08 mM,30,,
CC(C)(CCl)NCC(O)Cn1ccnc1[N+](=O)[O-].Cl (centres undefined),,,,0.8 mM/kg,half-life [6]: 76 min
CC1(C)N(CC(O)Cn2ccnc2[N+](=O)[O-])C1(C)C (centres undefined),,,,,MTD [7]: 1.5 mM/kg
C[C@@H](Cl)[C@@H](C)NCC(O)Cn1ccnc1[N+](=O)[O-].Cl (some centres undefined),,,,3 mM/kg,half-life [5]: 120 min
Cl.O=[N+]([O-])c1nccn1CC(O)CNCCCl (centres undefined),5 mM,0.35 mM,14.3,1.5 mM/kg,half-life [5]: > 300 min; half-life [8]: ~280 min
Br.C[C@@H](Br)[C@@H](C)NCC(O)Cn1ccnc1[N+](=O)[O-] (some centres undefined),,,,1 mM/kg,half-life [8]: 30 min
CC(C)(Cl)C(C)(C)NCC(O)Cn1ccnc1[N+](=O)[O-].Cl (centres undefined),,,,1.3 mM/kg,half-life [6]: < 2 min
